Measured values taken from PMC8209782 (Bioorganic & medicinal chemistry, 2020).

Tests used:
HNE = molecular target: T1, HNE (Homo sapiens, UniProt P08246); assay: In vitro HNE enzyme assay with pNa substrate; assay type: biochemical
T1 sequence (P08246 30-267): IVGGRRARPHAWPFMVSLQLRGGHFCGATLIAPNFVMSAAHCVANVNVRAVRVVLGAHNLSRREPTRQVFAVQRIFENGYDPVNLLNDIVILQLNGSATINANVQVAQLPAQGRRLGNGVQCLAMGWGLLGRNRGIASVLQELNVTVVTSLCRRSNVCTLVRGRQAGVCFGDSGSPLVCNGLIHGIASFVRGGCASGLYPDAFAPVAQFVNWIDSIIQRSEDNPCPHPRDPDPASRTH

other kallikreins = assay: Protease panel assay; assay type: biochemical, human; details: up to 10 μM
Method in brief: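 Human kallikreins in a 23-protease panel run by a contract lab, with enzyme conditions tabulated in the supplement. […] Fluorogenic AMC peptide substrates; fluorescence increase followed as a time course. The initial linear slope (signal/min) was used to derive IC50.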

C/C=C1\NC(=O)[C@@H](NC(=O)[C@@H](NC(=O)[C@H](C)NC(=O)C/C(C)=C/Cl)[C@@H](C)CC)[C@@H](C)OC(=O)[C@H](C(C)C)NC(=O)[C@H](Cc2ccc(O)cc2)N(C)C(=O)[C@H](Cc2ccccc2)N2C(=O)[C@H](CC[C@H]2O)NC1=O [Tutuilamide A]
fold less active than lyngbyastatin 7 against HNE (HNE): 1.5 fold | effect on other kallikreins (selectivity profiling) (other kallikreins): without affecting
